ChEMBL document CHEMBL4425094, “Novel Benzo[a]quinolizidine Analogs Induce Cancer Cell Death through Paraptosis and Apoptosis” (J Med Chem, 2016)
Calls of active or inactive are those of the source. The calls are words filed in the database; no cut-off is given here.

Key:
PC-3 [1] = experiment: Induction of apoptosis in human PC3 cells assessed as PARP cleavage after 24 hrs by Western blot analysis; assay type: functional, cell-based
Procedure, shortened: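 PC3 cells in RPMI 1640 with 10% FBS, treated with compound for timed intervals. DMSO vehicle control. Lysis in RIPA buffer, 40 μg protein per lane on SDS-PAGE, transfer to nitrocellulose. Primary antibodies overnight at 4 °C, HRP-secondary 45 min, ECL detection. GAPDH or β-actin used as loading control.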

PC-3 [2] = experiment: Induction of apoptosis in human PC3 cells assessed as late apoptotic cells at 1 uM after 24 hrs by Annexin V-FITC/propidium iodide based flow cytometric analysis (reference value: 1.1 %); assay type: functional
Procedure, shortened: (§1)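 PC3 cells exposed to 0.5, 1 or 2 μM for 24 h, then stained with Annexin V-FITC and PI and analyzed by FACSCalibur flow cytometry. Populations assigned as necrotic (Annexin V−/PI+), late apoptotic (double positive), normal (Annexin V−/PI−) and early apoptotic (Annexin V+/PI−). DMSO vehicle control.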

PC-3M [3] = experiment: Induction of ER stress i in human PC3M-lluc-C6 cells xenografted in athymic Balb/c mouse assessed as increase in GRP78 protein levels at 15 mg/kg, ip administered every 2 days for 18 days by Western blot and immunohistochemical staining method; assay type: functional, organism-based
Procedure, shortened: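 Tumor tissue from PC3M-luc-C6 xenografts in BALB/c-nu mice dosed 15 mg/kg i.p. every 2 days. GRP78 measured by Western blot and by immunohistochemistry (anti-GRP78 1:500 overnight at 4 °C, HRP/DAB, hematoxylin counterstain).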

PC-3 [4] = experiment: Induction of vacuolization in human PC3 cells in presence of CHX after 24 hrs by phase-contrast microscopic analysis; assay type: functional, cell-based
Procedure, shortened: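 PC3 cells pretreated with 10 μM actinomycin D or 5 μM cycloheximide, then treated with agent for 24 h. Vacuolization imaged by phase-contrast microscopy; viability by MTT.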

PC-3 [5] = experiment: Induction of apoptosis in human in human PC3 cells assessed as reduction in cell viability in presence of caspase inhibitor by MTT assay
PC-3 [6] = experiment: Induction of apoptosis in human PC3 cells assessed as necrotic cells at 0.5 uM after 24 hrs by Annexin V-FITC/propidium iodide based flow cytometric analysis (reference value: 1.1 %); assay type: functional; procedure, shortened: as §1
PC-3 [7] = experiment: Induction of apoptosis in human PC3 cells assessed as viable cells at 2 uM after 24 hrs by Annexin V-FITC/propidium iodide based flow cytometric analysis (reference value: 95.4 %); assay type: functional; settings: PC-3, 24 h, read-out: Activity; procedure, shortened: as §1
PC-3 [8] = experiment: Induction of apoptosis in human PC3 cells assessed as late apoptotic cells at 0.5 uM after 24 hrs by Annexin V-FITC/propidium iodide based flow cytometric analysis (reference value: 1.1 %); assay type: functional; procedure, shortened: as §1
PC-3M [9] = experiment: Antitumor activity against human PC3M-lluc-C6 cells xenografted in athymic Balb/c mouse assessed as tumor weight at 15 mg/kg, ip administered every 2 days for 18 days (reference value: 0.71 +/- 0.06 g); assay type: functional
PC-3M [10] = experiment: Induction of paraptosis in human PC3M-lluc-C6 cells xenografted in athymic Balb/c mouse at 15 mg/kg, ip administered every 2 days for 18 days by H and E staining based method; assay type: functional, organism-based
Procedure, shortened: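 Subcutaneous PC3M-luc-C6 xenografts (5 × 10^6 cells) were grown in 6-week male athymic BALB/c-nu mice. Groups of n = 5 received 15 mg/kg i.p. every 2 days from ~0.1 cm3 tumor volume, with a vehicle group. Excised tumor tissue was examined by H&E staining for vacuoles.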

PC-3 [11] = experiment: Induction of autophagy in human PC3 cells assessed as vacuole formation at 1 uM after 24 hrs in presence of PI3K inhibitor 3-MA by phase-contrast microscopic analysis; assay type: functional, cell-based
Procedure, shortened: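 PC3 cells were pretreated with the autophagy inhibitor (3-MA or E64d), then exposed to 1 μM test agent for 24 h. Morphology was imaged by phase-contrast microscopy, and viability was read by MTT at 570 nm. Comparison was against agent-only cells.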

PC-3 [12] = experiment: Induction of cell cycle arrest in human PC3 cells assessed as accumulation in G2 phase at 0.5 uM after 24 hrs by […]propidium iodide based flow cytometric analysis (reference value: 16.3 to 25 %); assay type: functional
PC-3 [13] = experiment: Induction of cell cycle arrest in human PC3 cells assessed as accumulation in S phase at 1 uM after 24 hrs by […]propidium iodide based flow cytometric analysis (reference value: 21 to 31.6 %); assay type: functional
PC-3M [14] = experiment: Induction of immature autophagy i in human PC3M-lluc-C6 cells xenografted in athymic Balb/c mouse assessed as increase in LC3 protein levels at 15 mg/kg, ip administered every 2 days for 18 days by Western blot and immunohistochemical staining method; assay type: functional, organism-based
Procedure, shortened: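 Male athymic BALB/c-nu mice (6 weeks) carried subcutaneous right-flank PC3M-luc-C6 xenografts (5 × 10^6 cells). At ~0.1 cm3 they were grouped (n = 5) and given 15 mg/kg i.p. suspension every 2 days; placebo and docetaxel 15 mg/kg were controls. Tumors were analyzed by Western blot and by immunohistochemistry (anti-LC3 1:800, anti-p62 1:500, overnight 4 °C, HRP/DAB, hematoxylin counterstain).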

PC-3 [15] = experiment: Induction of ER stress in human PC3 cells assessed as formation of vacuoles after 8 to 24 hrs […]; assay type: functional, cell-based
MCF7 = experiment: Cytotoxicity against human MCF7 cells assessed as cell growth inhibition after 24 hrs by MTT assay; assay type: functional, cell-based; settings: MCF7, 24 h
Procedure, shortened: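 Cells seeded 24 h in RPMI 1640 + 10% FBS. RWPE-1 was kept in K-SFM with bovine pituitary extract and EGF. Cells then exposed to compounds for 24 h at 37 °C, 5% CO2, with DMSO vehicle and docetaxel as positive control. MTT added for 4 h, absorbance read at 570 nm. Triplicate runs, IC50 reported as mean of three experiments.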

PC-3 [16] = experiment: Induction of cell cycle arrest in human PC3 cells assessed as accumulation in G2 phase at 1 uM after 24 hrs by […]propidium iodide based flow cytometric analysis (reference value: 16.3 to 25 %); assay type: functional

Cc1cc(C)cc(COc2cc3c(cc2OCc2cc(C)cc(C)c2)[C@@H]2C[C@H](O)C[C@@H](C)N2CC3)c1 (racemic)
Activity (PC-3 [1]): Active | Activity (PC-3 [2]): 2.6% | Activity (PC-3M [3]): Active | Activity (PC-3 [4]): inactive | Activity (PC-3 [5]): inactive | Activity (PC-3 [6]): 1% | viability at 2 µM (PC-3 [7]): 40% | Activity (PC-3 [8]): 1.2% | Activity (PC-3M [9]): 0.42 g | Activity (PC-3M [10]): Active | Activity (PC-3 [11]): inactive | Activity (PC-3 [12]): 13.7 - 14.9% | Activity (PC-3 [13]): 10.1 - 20.4% | Activity (PC-3M [14]): Active | Activity (PC-3 [15]): Active | IC50 (MCF7): 510 nM | Activity (PC-3 [16]): 11.9 - 14.5%
